Wee1 degr inh: Wee1 degradation inhibitors, primary screen, cell-based, HeLa, Wee1K328M-luciferase, luminescence; Wee1-like protein kinase (Homo sapiens), P30291; HeLa Luc-Wee1K328M stability; 100% = proteasome inhibitor MG132 effect; reporter increase, % at 5 µM; 220,000 compounds, 1.2% hits; AID 1321, 2008;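 active means activation above the mean of all tested compounds plus 3 SD, set per screening run, cut at about 8.8% in these data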;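 further: cells exposed to compound for 20 h before luminescence read; 0% = DMSO alone and 100% = MG132 at 30 µM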
Pf gametocyte: late stage P. falciparum gametocyte viability inhibitors, primary screen, ATP luminescence, HTS; P. falciparum stage V gametocytes, 24 h; inhibition, % at 10.9 µM; 150,000 compounds, 0.065% hits; AID 743093, 2013;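 active means inhibition above the mean plus 3 SD of compounds within the control limits, set per campaign, cut at about 38% in these data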;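 further: 0% = DMSO wells and 100% = medium only without gametocytes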
Mdm2 ligase inh: MDM2-luciferase reporter signal enhancers, primary screen, MDM2 E3 ligase inhibitor project, cell-based, luminescence, 1536-well. 210,000 compounds, 0.11% hits. cell-based MDM2 ubiquitination luciferase reporter, 2 h; 0 = plate control, 100 = twice control, blank-subtracted. AID 1230, 2008. signal enhancement, % at 5 µM. E3 ubiquitin-protein ligase Mdm2 (Homo sapiens), Q00987;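 active means signal enhancement of 30% or more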;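 further: luminescence tracks abundance of the self-degrading MDM2-luciferase fusion protein; higher signal means inhibition of MDM2 E3 ligase activity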
Target sequence (Q00987 whole entry, looked up, the tested form may be a part): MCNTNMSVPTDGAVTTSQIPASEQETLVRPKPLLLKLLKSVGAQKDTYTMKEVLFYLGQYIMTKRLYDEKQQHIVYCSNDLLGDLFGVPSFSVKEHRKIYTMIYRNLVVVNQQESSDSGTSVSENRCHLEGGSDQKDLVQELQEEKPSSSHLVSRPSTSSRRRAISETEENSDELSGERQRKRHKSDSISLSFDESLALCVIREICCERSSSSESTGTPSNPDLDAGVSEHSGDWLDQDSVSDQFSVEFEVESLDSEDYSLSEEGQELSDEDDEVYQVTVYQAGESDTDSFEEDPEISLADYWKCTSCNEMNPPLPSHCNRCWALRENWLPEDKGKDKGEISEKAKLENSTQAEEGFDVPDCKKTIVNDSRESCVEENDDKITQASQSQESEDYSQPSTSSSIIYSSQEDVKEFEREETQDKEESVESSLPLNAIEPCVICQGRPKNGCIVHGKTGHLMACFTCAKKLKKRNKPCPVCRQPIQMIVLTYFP
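Material: Stable MDM2–luciferase fusion reporter cells | Amount: 2000 cells seeded into each well | Dosing: One concentration, 5 µM, with 0.2% DMSO | Incubation: 4 h cell settling then 2 h compound exposure, 37 °C | Measured by: Luciferase luminescence | Read-out basis: % enhancement relative to plate controls after blank subtraction | Benchmarks: Control and blank well means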
TNF necrop inh: inhibitors of TNF-alpha triggered necroptosis, primary screen, cell-based, Jurkat FADD-/-, single concentration | Jurkat FADD-/- TNF necroptosis rescue, ATP luminescence, 24 h; 0 = TNF only, 100 = no-TNF cells | activation (protection from cell death), % at 10 µM | 220,000 compounds, 0.068% hits;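 active means activation, meaning protection from cell death, of at least 50% relative to plate controls; inactive means activation below 50%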;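 further: necroptosis triggered by 40 ng/mL TNF-alpha added together with compound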
zVAD death inh: inhibitors of zVAD-triggered necroptosis, primary screen, L929 cells. L929 zVAD necroptosis rescue, ATP luminescence, 24 h; with zVAD 60 µM. 220,000 compounds, 0.38% hits. viability rescue, % at 10 µM;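 active means activation, scaled between plate controls, above about 75%, limit read from the data; inactive means activation under that limit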;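 further: 0% = zVAD with DMSO and 100% = DMSO alone without zVAD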
* hit, by the source's call; . = not tested or not shown. The list is not random: actives were taken first. Their share in the collection is about 1.6%.

SMILES | Wee1 degr inh | Pf gametocyte | Mdm2 ligase inh | TNF necrop inh | zVAD death inh
O=S(=O)(c1ccccc1)N1CCCC1c1cccs1 (centres undefined) | 10.2* | -54.5 | -8.9 | -0.9 | -0.9
c1cnc(Oc2ccc3oc4ccccc4c3c2)nc1 | 1.4 | . | -0.1 | -1.3 | 0.2
Cc1ccc(C)c(OCc2ccc(C(=O)N3N=C(C(F)F)CC3(O)C(F)F)o2)c1 (centres undefined) | -2.8 | -19.5 | -3.3 | 2.1 | 0.2
CC(C)(C)NC(=O)CSc1nc2ccccc2c(=O)[nH]1 | 9.6* | -2.2 | -10.9 | 1.3 | -0.1
O=c1[nH]c(CSc2nc3ccccc3s2)nc2ccccc12 | 9.0* | 12.4 | . | 2.9 | -0.3
CN(C(=O)c1ccc2c(c1)OCO2)C1(C(=O)NC2CCCC2)CCCCC1 | -1.6 | . | -12.3 | -0.5 | -0.1
O=[N+]([O-])c1ccccc1N/N=C/c1cccc(O)c1O | 0.4 | -13.1 | . | -10.7 | 1.3
CCC1SC2=NCN(c3ccccc3)CN2C1=O (centres undefined) | 0.0 | . | -1.6 | 0.8 | 0.1
Cc1nn(-c2ccccc2)c2nc(-c3ccncc3)cc(C(=O)NCc3ccco3)c12 | 6.8 | 55.9* | -17.7 | -2.8 | 1.0
CN1/C(=C/C2CC(=O)NC2=O)C(C)(C)c2ccccc21 (centres undefined) | 13.0* | . | -2.5 | 0.1 | -0.1
N#Cc1nc(Cc2cccc3ccccc23)oc1N1CCCCC1 | -0.1 | . | 2.8 | -2.7 | -0.3
COc1ccc(S(=O)(=O)N2CCCC2c2cccs2)cc1 (centres undefined) | -1.4 | -1.2 | -0.6 | 0.5 | 0.3
COc1ccc(Cc2nc(-c3cccs3)no2)cc1 | 8.9* | -10.8 | -66.8 | 4.9 | -0.1
CCOc1ccc(-n2c(-c3ccc(Br)cc3)c[n+]3c2CCCCC3)cc1 | 8.6 | 11.1 | -28.6 | -3.4 | -1.0
Cc1cc(C(=O)Nc2cnc3ccccc3c2)ccc1[N+](=O)[O-] | 9.1* | -4.8 | -9.8 | 2.0 | 1.3
CN(C(=O)c1ccno1)c1nnc(-c2cnccn2)s1 | -1.1 | . | -15.7 | -1.9 | 0.0
CCCCN(C(C)=O)c1c(N)n(CCC)c(=O)n(CC(=O)Nc2cc(Cl)cc(Cl)c2)c1=O | 11.9* | -1.1 | 4.9 | 1.1 | 2.6
CC(C)CNC(=O)NC(=O)COc1ncnc2sccc12 | 9.4* | . | -5.4 | -0.2 | 0.7
COC(=O)COc1ccc(C2NC(=O)NC(c3ccccc3)=C2C(C)=O)cc1OC (centres undefined) | -1.2 | . | -3.7 | -1.2 | -0.1
COc1ccc2[nH]c3c(N4CCc5ccccc5C4)ncnc3c2c1 | 9.7* | -7.3 | -16.3 | -13.7 | -0.8
O=C1CCCCC1C(Nc1ccc(Br)cc1)c1ccccc1 (centres undefined) | -1.2 | 12.5 | -7.5 | -5.4 | -0.2
COc1ccccc1N1CCN(C(c2ccc(C)cc2)c2nnnn2C(C)C)CC1 (centres undefined) | 3.1 | 1.7 | 38.1* | 1.4 | 1.5
CC(=O)N(CC1CCCO1)c1nnc(-c2cnccn2)s1 (centres undefined) | -2.7 | . | -15.4 | 75.7* | 0.3
Cc1cccc(C)c1N1CCN(C(=O)N2CCOCC2)CC1 | 0.5 | 11.8 | -3.7 | -0.4 | 1.4
CCOc1ccc(-n2nc(C(=O)N3CCN(CC)CC3)c3ccccc3c2=O)cc1 | 9.6* | . | -3.6 | -1.7 | 0.4
SMILES | Wee1 degr inh | Pf gametocyte | Mdm2 ligase inh | TNF necrop inh | zVAD death inh
Cn1cc(C(=O)c2ccc(Cl)cc2Cl)cc1C(=O)N/N=C(\N)COc1ccc(Cl)cc1Cl | 1.9 | . | -2.5 | -3.7 | -0.6
CC(=O)c1cccc(NC2c3ccccc3C(=O)N2Cc2ccc3c(c2)OCO3)c1 (centres undefined) | 9.1* | . | -8.0 | 0.6 | -0.6
COc1ccccc1NC(=S)NC(=O)c1ccc(-c2ccc(Cl)cc2)o1 | 14.2* | . | -4.4 | -8.3 | 0.1
CCCn1c(=S)[nH]c2cc(C(=O)N3CCc4ccccc43)ccc2c1=O | -0.5 | . | -19.8 | -1.4 | -0.5
Cc1cccc(N2C(=O)CC(N3CCN(c4ccc(Cl)cc4)CC3)C2=O)c1 (centres undefined) | . | 8.6 | . | . | .
OCc1ccccc1OCCOc1ccc(Cl)c2cccnc12 | -1.3 | . | -7.4 | -1.4 | 0.5
Cn1nc(-c2ccc(C(=O)NCC3CCCO3)cc2)c2ccccc2c1=O (centres undefined) | 4.8 | 14.5 | . | -3.9 | 0.1
CCOC(=O)N1CCc2c(sc3ncn(Cc4ccc(F)cc4)c(=O)c23)C1 | 1.1 | -1.1 | -8.6 | 3.3 | 0.5
O=[N+]([O-])c1ccc(-n2cccc2/C=N/Nc2nc(N3CCCCC3)nc(N3CCCCC3)n2)cc1 | 10.6* | . | -7.6 | -0.8 | 1.9
Cc1ccn(CC(C)C(=O)O)n1 (centres undefined) | 9.6* | . | -1.7 | 1.0 | 6.9
CC1CCCCC1NC(=O)CN(C)S(=O)(=O)c1cccc2nsnc12 (centres undefined) | 3.1 | 5.9 | 2.2 | 0.1 | -0.3
COc1ccccc1NC(=O)Nc1cccc(NC(C)=O)c1 | -0.6 | 0.6 | -3.7 | 0.1 | 0.4
Cc1cc(NC(=O)C2CC2)ncc1NC(=O)C12CC3CC(CC(C3)C1)C2 | -1.3 | . | 30.1* | 0.9 | 8.3
COc1ccc(C(=O)N[C@H](C(=O)Nc2nc3ccccc3[nH]2)C(C)C)cc1 | 9.0* | -5.8 | -26.9 | -8.8 | -1.1
COc1ccc(C)cc1NC(=O)c1nnn(CCc2ccccc2)c1N | 1.3 | . | -10.6 | 1.1 | 1.7
Cc1c(NC(=O)/C(=C/c2cccs2)c2cccs2)c(=O)n(-c2ccccc2)n1C | 4.2 | 14.3 | -3.7 | -0.1 | -0.8
Cc1cc(C(=O)Nc2ccc(S(=O)(=O)N3CCCC3)cc2)no1 | 1.0 | 16.1 | -11.8 | 2.2 | 1.2
CCOC(=O)N1CCN(CC(=O)Nc2cc(OC)c(OC)cc2C#N)CC1 | 0.2 | 11.5 | -20.2 | 0.4 | 0.5
CC(=O)c1c(C)nc(-c2ccc(OCC(=O)Nc3ccc(F)cc3)cc2)n1O | -0.4 | . | -5.7 | 0.7 | 2.3
Cc1ccc(NC(=O)N/C=C/c2ccco2)c(C)c1 | -2.3 | -19.6 | 7.4 | -2.3 | 0.0
COC(=O)c1c(NC(=O)c2ccccc2)sc2c1CC(C)(C)OC2 | 9.4* | . | -0.9 | 0.9 | 0.2
CC(=O)Oc1ccc2c(=O)c(-c3nc4ccccc4s3)coc2c1 | 9.1* | 15.3 | -39.9 | -2.4 | -1.2
CCOc1cccc(/C(O)=C2/C(=O)C(=O)N(CCOC)C2c2ccc(C)o2)c1 (centres undefined) | -0.6 | -0.8 | -75.3 | -3.9 | -0.2
CCOC(=O)N1CCN(C(=O)C2CCCN(S(=O)(=O)c3cc(C)ccc3OC)C2)CC1 (centres undefined) | 1.0 | -18.8 | 78.6* | -1.2 | -0.1
COc1cc(/C=N/Nc2ccc(C(=O)O)cc2)ccc1O | 3.2 | -13.9 | -65.9 | -0.8 | 0.4
CC(NC(=O)c1cc(Br)ccc1Cl)c1ccccc1 (centres undefined) | 4.1 | -1.7 | -20.6 | 79.7* | 1.2
COc1ccc(CN(Cc2cc3cc(OC)c(OC)cc3[nH]c2=O)C(=O)NC2CCCCC2)cc1 | -0.5 | 10.6 | 1.0 | -0.4 | -0.4

From PubChem
